By half-life is commonly meant the time needed for the level to fall by half in the phase considered. As usually defined, the bioavailability is the share of a dose that reaches the circulation, judged against a reference dose that is usually intravenous. Read a high bioavailability as much systemic uptake. Usually IC50 stands for the point on the concentration scale where inhibition reaches its midpoint. Broadly, the Cmax is the highest concentration seen after dosing. Usually Tmax stands for the time from dosing to the highest level. For orientation: clearance means the rate of elimination divided by the concentration. A lower clearance goes with a low capacity for elimination.

Data set [1] can be described thus: Terminal elimination half life in rat at 1 mg/kg, iv. Type of data set: ADME, organism-based. The conditions noted are these: in vivo. Also noted: dose 1 mg/kg, route intravenous. In a few lines:
(§1)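 Rats given the compound as a 1 mg/kg intravenous bolus or 3 mg/kg perorally as a suspension. Blood was sampled at various time points up to 24 h, and parent compound levels were measured by LC/MS. Clearance, terminal half-life and steady-state volume of distribution come from the iv profile, Cmax and tmax from the po profile, and bioavailability from comparing iv and po dosing.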

Data set [2] is described as follows: Bioavailability in rat at 1 mg/kg, iv and 3 mg/kg, po. The note with it: in vivo. Type of data set: ADME, organism-based. In a few lines: as §1
In data set [3] the target is T1, Retinoic acid receptor RXR-alpha (Homo sapiens, UniProt P19793).
T1 sequence (P19793 whole entry): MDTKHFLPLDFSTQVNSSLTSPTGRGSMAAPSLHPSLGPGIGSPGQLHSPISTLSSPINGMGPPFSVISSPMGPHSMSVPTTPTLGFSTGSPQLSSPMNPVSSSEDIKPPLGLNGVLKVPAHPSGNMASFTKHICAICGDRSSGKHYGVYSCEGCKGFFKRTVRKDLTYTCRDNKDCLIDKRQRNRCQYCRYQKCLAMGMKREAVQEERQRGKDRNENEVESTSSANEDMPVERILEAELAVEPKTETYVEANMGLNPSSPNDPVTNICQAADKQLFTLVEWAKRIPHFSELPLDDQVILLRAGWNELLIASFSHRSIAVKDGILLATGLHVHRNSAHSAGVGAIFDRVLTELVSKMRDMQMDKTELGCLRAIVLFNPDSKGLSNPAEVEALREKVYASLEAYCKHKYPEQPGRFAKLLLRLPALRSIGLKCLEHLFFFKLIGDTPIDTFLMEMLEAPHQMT
The data set can be described thus: Antagonist activity at human RXRalpha expressed in […] cells assessed as inhibition of 9-cis-retinoic acid-induced transactivation. Type of data set: functional, cell-based, HEK293.

Data set [4] is described as follows: Volume of distribution at steady state in rat at 1 mg/kg, iv. The conditions noted are these: in vivo, read-out: Vdss. Also noted: dose 1 mg/kg, route intravenous. Type of data set: ADME, organism-based. A digest of the protocol: as §1
A short description of data set [5]: Cmax in rat at 3 mg/kg, po. Type of data set: ADME, organism-based. Further details: dose 3 mg/kg, route oral. The conditions noted are these: in vivo. A digest of the protocol: as §1
A short description of data set [6]: Tmax in rat at 3 mg/kg, po. Type of data set: ADME, organism-based. Further details: dose 3 mg/kg, route oral. The conditions noted are these: in vivo. In a few lines:
as §1

Data set [7] is described as follows: Plasma clearance in rat at 1 mg/kg, iv. Further details: dose 1 mg/kg, route intravenous. Type of data set: ADME, organism-based. A digest of the protocol:
as §1

For data set [8], the target named is T1, Retinoic acid receptor RXR-alpha. The data set can be described thus: Antagonist activity at human RXRalpha expressed in […] cells assessed as inhibition of LG-100268-induced transactivation. Type of data set: functional, cell-based, HEK293.

The structures appear in SMILES notation.

For `CCN1c2ccc(NS(=O)(=O)c3cccc(C(F)(F)F)c3)cc2N=C(c2ccc(C(=O)O)cc2)c2cc3c(cc21)C(C)(C)CCC3(C)C`, the half-life in data set [1] was 2.1 h. Also, the bioavailability in data set [2] was determined as 36%. The IC50 in data set [3] turned out to be 95 nM; in data set [8], 160 nM. For the same compound, the Vd in data set [4] stood at 1.2 L/kg. In data set [5], this compound showed a Cmax of 468 nM. Further, the Tmax in data set [6] turned out to be 4.7 h. Further, the clearance in data set [7] was 8.33 mL/min/kg.
`CCCN1c2ccc(NS(=O)(=O)c3cccc(C(F)(F)F)c3)cc2N=C(c2ccc(C(=O)O)cc2)c2cc3c(cc21)C(C)(C)CCC3(C)C`: the half-life in data set [1] was 1.8 h. In data set [2], this compound had a bioavailability of 21%. Also, the IC50 was 76 nM in data set [3] and 190 nM in data set [8]. In addition, the Vd in data set [4] amounted to 1.1 L/kg. The compound further returned a Cmax in data set [5] of 519 nM. The Tmax in data set [6] amounted to 4 h. The compound also showed a clearance in data set [7] of 6.67 mL/min/kg.

The values above are taken from ChEMBL document CHEMBL1149678, “Synthesis and structure-activity relationship of RXR antagonists based on the diazepinylbenzoic acid structure” (Bioorg Med Chem Lett, 2007).
